From paper PMC4467237 (Clinical Pharmacology in Drug Development, 2014)
Entries after “also recorded” stand apart in the source; their conditions may differ. Read-outs that look alike come from different tables or passages of the source. Marks after values point to notes of the source that are not given here.

Columns and labels:
[1] = single agent, Phase I and II studies; cited from earlier work
[2] = Safety assessments; assay type: in vivo, human
Method in brief: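 Healthy adults in a randomized two-sequence crossover with a 14-day washout. Each period gave an oral 400 mg interacting drug or placebo once daily for 18 days, plus a single oral 5 mg test compound on day 5 after a 10-h fast. AEs checked daily, graded mild/moderate/severe and for causality, coded in MedDRA v14.0. Vital signs taken before PK draws. Labs, 12-lead ECG and physical exam at baseline, predose and discharge. Summarized descriptively in dosed subjects with ≥1 postdose assessment.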

[3] = test system: CYP3A4; conditions: lenvatinib 0.1–10 µg/mL, human liver microsomes and human recombinant CYPs; ref Eisai data on file; cited from earlier work
[4] = healthy volunteers, cited from earlier work
[5] = assay type: in vivo, human; conditions: for AUC(0-t) / AUC(0-inf) / Tmax / half-life: human, plasma, oral
[6] = human; cited from earlier work
[7] = cited from earlier work
[8] = 5 mg lenvatinib + ketoconazole 400 mg/day [B], n = 16
[9] = 5 mg lenvatinib + placebo [A], n = 16
[10] = 5 mg, arithmetic mean (SD), 5 mg lenvatinib + placebo [A], n = 16
[11] = 5 mg, geometric mean (%CV), 5 mg lenvatinib + placebo [A], n = 16
[12] = arithmetic mean (SD), 5 mg lenvatinib + ketoconazole 400 mg/day [B], n = 16
[13] = geometric mean (%CV), 5 mg lenvatinib + ketoconazole 400 mg/day [B], n = 16

COc1cc2nccc(Oc3ccc(NC(=O)NC4CC4)c(Cl)c3)c2cc1C(N)=O [Lenvatinib]
Maximum tolerated dose [1]: 25 mg/day | Subjects reporting treatment-emergent AEs ([2]; following ketoconazole with lenvatinib, 18 subjects): 44% | Subjects reporting treatment-emergent AEs ([2]; following placebo with lenvatinib, 17 subjects): 59% | ECG results ([2]; overall, both treatments): either normal or considered not clinically significant | Serious TEAEs ([2]; overall, both treatments): No serious TEAEs were reported | Subjects with treatment-related TEAEs ([2]; overall, both treatments): 22% | Subjects reporting treatment-emergent AEs ([2]; overall, both treatments, N = 18): 72% | Hypertension ([2]; single-dose lenvatinib 5 mg alone or with ketoconazole, healthy subjects): not observed | Share of CYP3A4 in the CYP-mediated metabolism of lenvatinib [3]: > 80% | Median tmax ([4]; range 1–4 hours): 2 h | Mean t½ ([4]; range 11–57 hours): 27.6 h | AUC0–∞ [4]: 1409 ng·h/mL | Mean Cmax [4]: 144.5 ng/mL | CL/F, arithmetic mean (SD) [5, 8]: 7.70 (1.49) L/h | tlag, arithmetic mean (SD) [5, 8]: 0.06 (0.17) ^e h | CL/F, arithmetic mean (SD) [5, 9]: 8.78 (1.40) L/h | tlag, arithmetic mean (SD) [5, 9]: 0.16 (0.24) ^b h | Increase in Cmax with ketoconazole versus placebo ([5]; 5 mg lenvatinib, ketoconazole 400 mg/day): 19% | Percent extrapolation of AUC0–∞ ([5]; across all subjects): < 4% | Median time at which Cmax was achieved ([5]; both treatment conditions (placebo or ketoconazole)): 3 h | AUC(0-t) [5, 10]: 571 ng·h/mL | AUC(0-t) [5, 11]: 564 ng·h/mL | AUC(0-inf) [5, 10]: 584 ng·h/mL | AUC(0-inf) [5, 11]: 577 ng·h/mL | Tmax ([5]; 5 mg, tmax median (range), 5 mg lenvatinib + placebo [A]): 3 h | Tmax ([5]; 5 mg, tmax, arithmetic mean (SD), 5 mg lenvatinib + placebo [A], n = 16): 3.13 h | half-life ([5]; 5 mg, t½ median (range), 5 mg lenvatinib + placebo [A]): 29 h | AUC(0-t) [5, 12]: 661 ng·h/mL | AUC(0-t) [5, 13]: 647 ng·h/mL | AUC(0-inf) [5, 12]: 676 ng·h/mL | AUC(0-inf) [5, 13]: 662 ng·h/mL | Tmax ([5]; tmax median (range), 5 mg lenvatinib + ketoconazole [B]): 3 h | Tmax ([5]; tmax, arithmetic mean (SD), 5 mg lenvatinib + ketoconazole 400 mg/day [B], n = 16): 2.56 h | half-life ([5]; t½ median (range), 5 mg lenvatinib + ketoconazole [B]): 29.2 h | half-life ([5]; t½, arithmetic mean (SD), 5 mg lenvatinib + ketoconazole 400 mg/day [B], n = 16): 28.3 h | Decrease in apparent mean clearance in the ketoconazole treatment group ([5]; versus placebo): ~12% | Difference in tmax, t½ or tlag between the two treatments ([5]; visual assessment, ketoconazole versus placebo): No changes; also recorded: no difference | Renal clearance as contributor to oral clearance [6]: 1–2% | Terminal exponential half-life (t½,z) [6]: ~28 h

Cc1ccc(NC(=O)c2ccc(CN3CCN(C)CC3)cc2)cc1Nc1nccc(-c2cccnc2)n1 [imatinib]
Increase in AUC with ketoconazole coadministration ([7]; imatinib): 40%

Cc1cn(-c2cc(NC(=O)c3ccc(C)c(Nc4nccc(-c5cccnc5)n4)c3)cc(C(F)(F)F)c2)cn1 [nilotinib]
Increase in AUC with ketoconazole coadministration ([7]; nilotinib): more than 200% | Increase in Cmax with ketoconazole coadministration ([7]; nilotinib): 84%
